Results gathered from unrelated publications.
Lines come from different studies, so protocols differ. pIC50: −log10 of the molar value.
Observed: cell growth or viability

Compound | cell line | test | conditions | endpoint | result
CC(=O)Nc1cccc(-n2c(=O)n(C3CC3)c(=O)c3c(Nc4ccc(I)cc4F)n(C)c(=O)c(C)c32)c1 | SW1417 | resazurin | 6.25 nM, 72 h | viability | 71.8%
COc1cc(CN2CCc3cc(O)ccc3C2)cc(OC)c1OC | CNSSF-539 | SRB | – | GI50 | 36 nM
CN(C)c1ccc(C(=C2C=CC(=[N+](C)C)C=C2)c2ccc(N(C)C)cc2)cc1 | GISTT1 | resazurin | 72 h | pIC50 | 6.28
CN(C)CCCn1c2c(c3ccncc3c1=O)C(=O)c1ccccc1-2 | CNSSF-539 | SRB | – | GI50 | 708 nM
O=C1CCc2ccccc2C(=O)c2ccccc2N1 | L6 | – | – | pIC50 | 3.64
CCc1cc(CN2CCc3cc(OS(N)(=O)=O)c(OC)cc3C2)cc(CC)c1CC | CNSSF-539 | SRB | – | GI50 | 916 nM
O=C1Nc2ccc(C(=O)N3CCOCC3)cc2C(=O)CCc2ccccc21 | L6 | – | – | pIC50 | < 3.57
CC(=O)O[C@H]1C(=O)[C@@]2(C)[C@H]([C@H](OC(=O)c3ccccc3)[C@]3(O)C[C@H](OC(=O)[C@H](O)[C@@H](NC(=O)c4ccccc4)c4ccccc4)C(C)=C1C3(C)C)[C@]1(OC(C)=O)CO[C@@H]1C[C@@H]2O | GISTT1 | resazurin | 72 h | pIC50 | 6.68
O=C1Nc2ccccc2CCCc2ccccc21 | L6 | – | – | pIC50 | 3.72
CC[C@@]1(O)C(=O)OCc2c1cc1n(c2=O)Cc2cc3c(CN(C)C)c(O)ccc3nc2-1 | GISTT1 | resazurin | 72 h | pIC50 | 7.10
O=C1CCc2c(O)cccc2C(=O)Nc2ccccc21 | L6 | – | – | pIC50 | 3.68
O=c1ncccn1[C@@H]1O[C@H](CO)[C@@H](O)[C@H]1O | MEC1 | – | 48 h | IC20 | 75000 nM
